pIC50, pKi: −log10 of the molar value. Active and inactive are the calls of the source. The rule behind the calls is not given here.
Columns and labels:
Cholinesterase [1] = target: T1, Cholinesterase (Homo sapiens, UniProt P06276); assay: Inhibition of human serum BChE using S-Butyrylthiocholine iodide as substrate at 10 uM preincubated for 15 mins followed by substrate addition by Ellman's method
[2] = Cytotoxicity against human SH-SY5Y cells assessed as cell viability at 100 uM after 48 hrs by MTT assay relative to control; assay type: toxicity, cell-based; conditions: read-out: Activity
Method in brief: (§1)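 SH-SY5Y cells seeded at 5×10³ per well and grown 16-18 h, then exposed to 6.25, 12.5, 25, 50 or 100 µM compound for 48 h. MTT (2.5 mg/mL solution) was added for 4 h at 37 °C, 5% CO₂. Formazan was dissolved in DMSO and absorbance read at 490 nm. Viability is relative to control, mean ± SEM of experiments in triplicate.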

[3] = Cytotoxicity against human SH-SY5Y cells assessed as cell viability at 25 uM after 48 hrs by MTT assay relative to control; assay type: toxicity, cell-based; conditions: read-out: Activity; method in brief: as §1
[4] = Cytotoxicity against human SH-SY5Y cells assessed as cell viability at 12.5 uM after 48 hrs by MTT assay relative to control; assay type: toxicity, cell-based; conditions: read-out: Activity; method in brief: as §1
[5] = Cytotoxicity against human SH-SY5Y cells assessed as cell viability at 50 uM after 48 hrs by MTT assay relative to control; assay type: toxicity, cell-based; conditions: read-out: Activity; method in brief: as §1
[6] = Cytotoxicity against human SH-SY5Y cells assessed as cell viability at 6.25 uM after 48 hrs by MTT assay relative to control; assay type: toxicity, cell-based; conditions: read-out: Activity; method in brief: as §1
Cholinesterase [7] = target: T1, Cholinesterase; assay: Inhibition of human serum BChE using S-Butyrylthiocholine iodide as substrate preincubated for 15 mins followed by substrate addition by Ellman's method
Method in brief: (§2)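 Ellman assay in phosphate buffer pH 8.0 (0.08 M Na₂HPO₄/0.02 M NaH₂PO₄). hAChE at 0.004 U/mL or hBChE at 0.002 U/mL was preincubated with compound for 15 min at 37 °C. DTNB and ATC (hAChE) or BTC (hBChE) were added, each 50 µM final. A412 was read over 5 min and inhibition set against no-compound wells. IC50 from a variable-slope fit, mean ± SD of three independent experiments.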

Acetylcholinesterase [8] = target: T2, Acetylcholinesterase (Homo sapiens, UniProt P22303); assay: Inhibition of human recombinant AChE using acetylthiocholine iodide as substrate preincubated for 15 mins followed by substrate addition by Ellman's method; method in brief: as §2
SH-SY5Y = assay: Antioxidant activity against t-BHP-induced oxidative stress in human SH-SY5Y cells assessed as inhibition of ROS production at 1 to 5 uM after 24 hrs by DCFH-DA probe based flow cytometric analysis; assay type: functional, cell-based
Method in brief: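 SH-SY5Y cells seeded at 5×10^4 per well, left 16-18 h, then exposed to compound for 24 h. Cells were washed in PBS and loaded with 5 μM DCFH-DA together with 100 μM t-BHP in PBS, 30 min at 37 °C, 5% CO2. After washing and resuspension, flow cytometry read ex 488/em 525 nm. Value reported as (FIsample−FIblank)/(FIcontrol−FIblank)×100%, untreated cells as control, curcumin as positive control.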

Acetylcholinesterase [9] = target: T2, Acetylcholinesterase; assay: Non-competitive inhibition of human recombinant AChE using acetylthiocholine iodide as substrate preincubated for 15 mins followed by substrate addition by Lineweaver-Burk plot analysis
Method in brief: (§3)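 For kinetics, hAChE (0.004 U/mL) or hBChE (0.002 U/mL) was preincubated 15 min at 37 °C with inhibitor at three concentrations spanning 100-900 nM. DTNB was then added, followed by ATC or BTC at six serial concentrations from 0.125 to 1 mM. A412 was read for 5 min at 1-min intervals. Km and Vmax came from Michaelis-Menten fits, and mechanism from Lineweaver-Burk plots.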

Cholinesterase [10] = target: T1, Cholinesterase; assay: Non-competitive inhibition of human serum BChE using S-Butyrylthiocholine iodide as substrate preincubated for 15 mins followed by substrate addition by Lineweaver-Burk plot analysis; method in brief: as §3

T1 sequence (P06276 whole entry): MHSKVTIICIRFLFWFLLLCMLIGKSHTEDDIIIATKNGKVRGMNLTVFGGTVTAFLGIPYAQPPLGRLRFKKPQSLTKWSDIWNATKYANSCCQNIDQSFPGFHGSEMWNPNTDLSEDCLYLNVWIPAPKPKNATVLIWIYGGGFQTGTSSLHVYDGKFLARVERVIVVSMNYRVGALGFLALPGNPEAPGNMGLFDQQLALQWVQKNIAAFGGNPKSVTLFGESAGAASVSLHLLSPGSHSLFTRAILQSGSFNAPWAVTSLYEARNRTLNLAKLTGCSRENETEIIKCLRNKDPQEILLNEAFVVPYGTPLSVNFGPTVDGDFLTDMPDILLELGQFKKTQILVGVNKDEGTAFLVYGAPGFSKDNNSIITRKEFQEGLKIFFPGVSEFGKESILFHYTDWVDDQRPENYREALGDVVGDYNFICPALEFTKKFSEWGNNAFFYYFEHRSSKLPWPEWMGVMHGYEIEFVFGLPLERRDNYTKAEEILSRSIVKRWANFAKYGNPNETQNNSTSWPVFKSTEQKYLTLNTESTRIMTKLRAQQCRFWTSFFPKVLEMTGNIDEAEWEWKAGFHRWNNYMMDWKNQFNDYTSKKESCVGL
T2 sequence (P22303 whole entry): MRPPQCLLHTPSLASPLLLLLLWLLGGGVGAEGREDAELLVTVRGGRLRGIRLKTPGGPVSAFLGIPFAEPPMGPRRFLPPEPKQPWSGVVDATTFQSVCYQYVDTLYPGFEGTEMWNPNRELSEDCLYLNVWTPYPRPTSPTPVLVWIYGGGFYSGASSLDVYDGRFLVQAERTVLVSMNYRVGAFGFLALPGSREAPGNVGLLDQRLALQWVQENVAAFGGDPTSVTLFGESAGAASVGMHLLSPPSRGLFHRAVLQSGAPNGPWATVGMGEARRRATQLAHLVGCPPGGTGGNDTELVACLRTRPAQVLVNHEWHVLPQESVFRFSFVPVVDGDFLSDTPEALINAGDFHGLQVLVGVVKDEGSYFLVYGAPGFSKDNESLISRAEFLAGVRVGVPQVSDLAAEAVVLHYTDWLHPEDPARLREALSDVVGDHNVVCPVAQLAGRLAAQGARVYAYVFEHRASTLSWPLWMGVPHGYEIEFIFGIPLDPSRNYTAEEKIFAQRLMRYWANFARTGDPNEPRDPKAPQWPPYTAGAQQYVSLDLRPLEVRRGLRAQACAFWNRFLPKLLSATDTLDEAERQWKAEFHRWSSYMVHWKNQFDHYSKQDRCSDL

| SMILES | inhibition (Cholinesterase [1]) [%] | viability at 48 h, 100 µM [2] [%] | viability at 48 h, 25 µM [3] [%] | viability at 48 h, 12.5 µM [4] [%] | viability at 48 h, 50 µM [5] [%] | viability at 48 h, 6.25 µM [6] [%] | pIC50 (Cholinesterase [7]) | pIC50 (Acetylcholinesterase [8]) | inhibition (SH-SY5Y) | pKi (Acetylcholinesterase [9]) | pKi (Cholinesterase [10]) |
| --- | --- | --- | --- | --- | --- | --- | --- | --- | --- | --- | --- |
| COc1ccc(/C=C/C(=O)c2ccc(O)cc2)cc1 | < 50 |  |  |  |  |  |  |  |  |  |  |
| CCN(CC)C(=O)Oc1cccc(C(=O)/C=C/c2ccc(OC)cc2)c1 | < 50 |  |  |  |  |  |  |  |  |  |  |
| CCN(CC)C(=O)Oc1cccc(C(=O)/C=C/c2ccc(O)cc2)c1 | < 50 |  |  |  |  |  |  |  |  |  |  |
| CCN(C)C(=O)Oc1cccc(/C=C/C(=O)c2cccc(O)c2)c1 | > 50 | 0.16 | 53 | 88.2 | 11.2 | 101 | 5.54 |  |  |  |  |
| CN(C)C(=O)Oc1ccccc1C(=O)/C=C/c1ccc(O)cc1 | < 50 |  |  |  |  |  |  |  |  |  |  |
| CN(C)C(=O)Oc1ccc(/C=C/C(=O)c2ccc(O)cc2)cc1 | > 50 | 13.1 | 60.4 | 86.6 | 28.9 | 100 | 5.35 |  |  |  |  |
| CCN(C)C(=O)Oc1ccc(/C=C/C(=O)c2ccc(O)cc2)cc1 | > 50 | 1.39 | 51.5 | 80.8 | 22.4 | 91.7 | 5.22 |  |  |  |  |
| CCN(C)C(=O)Oc1ccc(/C=C/C(=O)c2cccc(O)c2)cc1 | > 50 | 0.81 | 67.1 | 93.9 | 16.5 | 96.1 | 5.25 |  |  |  |  |
| CCN(C)C(=O)Oc1cccc(C(=O)/C=C/c2ccc(O)cc2)c1 | > 50 | 5.42 | 49.2 | 68 | 17.4 | 96.2 | 5.36 |  |  |  |  |
| COc1ccc(/C=C/C(=O)c2cccc(O)c2)cc1 | < 50 |  |  |  |  |  |  |  |  |  |  |
| COc1ccc(/C=C/C(=O)c2cccc(OC(=O)N(C)C)c2)cc1 | > 50 | 0.67 | 74.3 | 95.3 | 20 | 101 | 5.47 | 5.09 |  |  |  |
| CCN(C)C(=O)Oc1ccc(C(=O)/C=C/c2ccc(OC)cc2)cc1 | > 50 | 0.22 | 83.2 | 86.1 | 52.7 | 95.5 | 5.13 |  |  |  |  |
| CN(C)C(=O)Oc1ccc(/C=C/C(=O)c2cccc(O)c2)cc1 | < 50 |  |  |  |  |  |  |  |  |  |  |
| CN(C)C(=O)Oc1cccc(/C=C/C(=O)c2cccc(O)c2)c1 | > 50 | 1.03 | 57.1 | 82.6 | 15.1 | 85.9 | 5.72 |  |  |  |  |
| COc1cc(/C=C/C(=O)CC(=O)/C=C/c2ccc(O)c(OC)c2)ccc1O |  |  |  |  |  |  |  |  | Active |  |  |
| COc1ccc(/C=C/C(=O)c2ccc(OC(=O)N(C)C)cc2)cc1 | < 50 |  |  |  |  |  |  |  |  |  |  |
| CCN(C)C(=O)Oc1ccc(C(=O)/C=C/c2ccc(O)cc2)cc1 | < 50 |  |  |  |  |  |  |  |  |  |  |
| CN(C)C(=O)Oc1ccc(C(=O)/C=C/c2ccc(O)cc2)cc1 | < 50 |  |  |  |  |  |  |  |  |  |  |
| CCN(C)C(=O)Oc1cc(OC(=O)N(C)CC)cc(C(=O)/C=C/c2ccc(O)cc2)c1 | < 50 |  |  |  |  |  |  |  |  |  |  |
| CCN(C)C(=O)Oc1cccc(C(=O)/C=C/c2ccc(OC)cc2)c1 | > 50 | 0.63 | 85.1 | 100 | 66.3 | 101 | 5.41 |  |  |  |  |
| COc1ccc(/C=C/C(=O)c2cccc(OC(=O)N(C(C)C)C(C)C)c2)cc1 | < 50 |  |  |  |  |  |  |  |  |  |  |
| CCN(C)C(=O)Oc1cccc([C@H](C)N(C)C)c1 [RIVASTIGMINE] |  | 56.4 | 86.6 | 94.7 | 72.7 | 98.5 |  |  |  |  |  |
| CN(C)C(=O)Oc1cccc(C(=O)/C=C/c2ccc(O)cc2)c1 | > 50 | 48.3 | 94.6 | 96.5 to 96.7 | 71.8 | 102 | 6.44 | 6.06 |  | 6.28 | 6.80 |
| CN(C)C(=O)Oc1cc(OC(=O)N(C)C)cc(C(=O)/C=C/c2ccc(O)cc2)c1 | < 50 |  |  |  |  |  |  |  |  |  |  |
| CCN(C)C(=O)Oc1cccc(/C=C/C(=O)c2ccc(O)cc2)c1 | > 50 | 2.97 | 60.2 | 88.7 | 16.6 | 95.1 | 5.60 |  |  |  |  |
| CC(C)N(C(=O)Oc1cccc(C(=O)/C=C/c2ccc(O)cc2)c1)C(C)C | < 50 |  |  |  |  |  |  |  |  |  |  |
| CN(C)C(=O)Oc1cccc(/C=C/C(=O)c2ccc(O)cc2)c1 | > 50 | 4.37 | 46.2 | 69.9 | 11.2 | 83.9 | 5.66 |  |  |  |  |
| CCN(C)C(=O)Oc1ccccc1C(=O)/C=C/c1ccc(O)cc1 | > 50 | 52.2 | 64.7 | 76.4 | 51.7 | 86 | 5.22 to 5.36 |  |  |  |  |

Source: ChEMBL document CHEMBL3868624, “Design, synthesis, biological evaluation, and molecular modeling studies of chalcone-rivastigmine hybrids as cholinesterase inhibitors” (Bioorg Med Chem, 2017)
